# Results gathered from unrelated publications.
# Compare with care: the assays were run in different laboratories.
# KIT T670I/V559D: Mast/stem cell growth factor receptor Kit (KIT, Homo sapiens, UniProt P10721, T670I/V559D)
# KIT: Mast/stem cell growth factor receptor Kit (KIT, Homo sapiens, UniProt P10721)
# KIT autoinhibited: Mast/stem cell growth factor receptor Kit, autoinhibited (KIT, Homo sapiens, UniProt P10721)
# KIT D816H: Mast/stem cell growth factor receptor Kit (KIT, Homo sapiens, UniProt P10721, D816H)
# KIT V559D/V654A: Mast/stem cell growth factor receptor Kit (KIT, Homo sapiens, UniProt P10721, V559D/V654A)
# KIT A829P: Mast/stem cell growth factor receptor Kit (KIT, Homo sapiens, UniProt P10721, A829P)
# KIT V559D: Mast/stem cell growth factor receptor Kit (KIT, Homo sapiens, UniProt P10721, V559D)
# KIT D816V: Mast/stem cell growth factor receptor Kit (KIT, Homo sapiens, UniProt P10721, D816V)
# KIT L576P: Mast/stem cell growth factor receptor Kit (KIT, Homo sapiens, UniProt P10721, L576P)
SMILES,target,read-out,method,tested at,remaining binding [%]
C=CC(=O)N1CCC(C(=O)NCC(=O)N2CCN(c3nc(-c4cnc(N)nc4C(F)F)nc(N4CCOCC4)n3)CC2)CC1,KIT T670I/V559D,binding,competition with immobilised ligand,1 µM,82
O=C(NCC1CCOCC1)c1n[nH]cc1NC(=O)c1c(F)cccc1F,KIT,binding,competition with immobilised ligand,1 µM,100
COc1cc(-c2cn(C3CCc4ccccc4N(CC(F)(F)F)C3=O)nn2)ccc1-n1ccc(C)n1 (stereo not drawn),KIT autoinhibited,cell-free assay,competition with immobilised ligand,1 µM,100
O=C(NCCCN1CCOCC1)c1ccc(Nc2nccc(-c3cc4ccccc4s3)n2)cc1,KIT D816H,binding,competition with immobilised ligand,1 µM,20
O=C(Nc1c[nH]nc1C(=O)NC1CCNCC1)c1cc(F)cc(F)c1,KIT autoinhibited,binding,competition with immobilised ligand,1 µM,82
COc1ccnn2ncc(-c3ccnc(N(C)C)n3)c12,KIT V559D/V654A,binding,,1 µM,100
COc1cnc(Nc2cccc(S(N)(=O)=O)c2)nc1N1CCN(c2ccccc2)C(=O)C1,KIT V559D/V654A,binding,competition with immobilised ligand,1 µM,97
N#CC1(c2ccccn2)CCN(Cc2cc(C(=O)N3CCCC3)c(=O)n3ccccc23)CC1,KIT A829P,cell-free assay,competition with immobilised ligand,1 µM,50
CN(C)c1nccc(-c2cnc3ncccn23)n1,KIT V559D,binding,,1 µM,81
Nc1ncc2c(n1)-c1c([nH]c3ccc(C#CC4CC4)cc13)CCCC2,KIT V559D,binding,competition with immobilised ligand,1 µM,100
Cc1cnn2ncc(-c3ccnc(N(C)C)n3)c2c1,KIT V559D,binding,,1 µM,100
O=C(N[C@H]1CCCCC/C=C\C2C[C@@]2(C(=O)O)NC(=O)[C@@H]2C[C@@H](Oc3ccncc3)CN2C1=O)OC1CCCC1 (stereo partly drawn),KIT V559D/V654A,binding,competition with immobilised ligand,1 µM,63
c1cnn2ncc(-c3ccnc(N4CCC45COC5)n3)c2c1,KIT autoinhibited,binding,,1 µM,56
Cc1cnc(Nc2ccc(C(=O)N3CCC(N4CCCC4)CC3)cc2)nc1-c1cc2ccccc2s1,KIT autoinhibited,binding,competition with immobilised ligand,1 µM,22
C[C@@H](c1ccc(-n2cnc3c(N)ncnc32)cc1)N1CCc2nn(C)c(Cc3ccccc3)c2C1=O,KIT D816V,binding,competition with immobilised ligand,0.1 µM,99
O=C(O)[C@H]1[C@H](Cn2nnc3ccccc3c2=O)CC[C@@H]1C(=O)c1ccc(OCCC2CCOCC2)cc1,KIT L576P,cell-free assay,competition with immobilised ligand,1 µM,96
C[C@H]1CCN(c2nccc(-c3cnn4ncccc34)n2)C1,KIT A829P,binding,,1 µM,83
CO[C@H]1CC[C@H](CNc2ccc(S(=O)(=O)NC(=O)c3ccc(N4CCN(CC5=C(c6ccc(Cl)cc6)CC(C)(C)CC5)CC4)cc3Oc3cnc4[nH]ccc4c3)cc2[N+](=O)[O-])CC1,KIT V559D,cell-free assay,competition with immobilised ligand,1 µM,99
CN1CCN(c2ccc(Nc3nccc(-c4cccc([N+](=O)[O-])c4)n3)cc2C(F)(F)F)CC1,KIT D816H,binding,,10 µM,2.8
O=C(NCCCN1CCOCC1)c1ccc(Nc2ncc(Cl)c(-c3ccc(Cl)s3)n2)cc1,KIT V559D,binding,competition with immobilised ligand,1 µM,0.05
CN1CCN(c2ccc(Nc3nccc(-c4ccccc4)n3)cc2C(F)(F)F)CC1,KIT D816V,binding,,10 µM,6.8
CNC(=O)[C@@H]1CC[C@@H](n2c(-c3ccc4cnccc4c3)nc3ccc(C(=O)NCc4cccc(C(N)=O)c4)cc32)C1,KIT autoinhibited,binding,competition with immobilised ligand,1 µM,100
O=C(Nc1cccnn1)N1CCC(=Cc2cccc(Oc3ccc(C(F)(F)F)cn3)c2)CC1,KIT T670I/V559D,cell-free assay,competition with immobilised ligand,1 µM,96
O=C(c1ccc(Nc2ncc(Cl)c(-c3ccc(Cl)s3)n2)cc1)N1CCC(N2CCCC2)CC1,KIT A829P,binding,competition with immobilised ligand,1 µM,4.3
COc1cnc(Nc2cccc(S(N)(=O)=O)c2)nc1N1CCN(c2ccccc2)CC1,KIT A829P,binding,competition with immobilised ligand,1 µM,65
CN(C)c1nccc(-c2cnn3ncccc23)n1,KIT A829P,binding,,1 µM,81
COc1ccc2c(c1)O[C@@H](c1ccc(OC)c(OC)c1)C[C@H]2NC(=O)C1(c2ccc3c(c2)OC(F)(F)O3)CC1,KIT L576P,cell-free assay,competition with immobilised ligand,1 µM,92
O=C(c1ccc(Nc2ncc(Cl)c(-c3cc4ccccc4s3)n2)cc1)N1CCC(N2CCCC2)CC1,KIT autoinhibited,binding,competition with immobilised ligand,1 µM,74
CN(c1nccc(-c2cnn3ncccc23)n1)C1CC1,KIT L576P,binding,,1 µM,100
Cc1nc(NC(=O)N2CCC[C@H]2C(N)=O)sc1-c1ccnc(C(C)(C)C(F)(F)F)c1,KIT autoinhibited,binding,competition with immobilised ligand,10 µM,100
N#Cc1ccccc1CSc1nnc2c(n1)[nH]c1ccccc12,KIT,binding,competition with immobilised ligand,10 µM,100
CCCCN(CCCC)C(=O)CN1C[C@H](c2cc(OC)c3c(c2)OCO3)[C@@H](C(=O)O)[C@@H]1CC(C)(C)CCC,KIT D816V,cell-free assay,competition with immobilised ligand,1 µM,100
c1cncc(-c2cccc(Nc3nccc(NC4CCCCC4)n3)c2)c1,KIT D816H,binding,competition with immobilised ligand,10 µM,13
CCN1CCN(Cc2ccc(C(=O)Nc3ccc(C)c(Oc4ccc5c(c4)CC(=O)N5)c3)cc2C(F)(F)F)CC1,KIT D816V,binding,competition with immobilised ligand,1 µM,81
O=C(c1ccc(Nc2nccc(-c3cc4ccccc4s3)n2)cc1)N1CCC(N2CCCC2)CC1,KIT D816V,binding,competition with immobilised ligand,1 µM,15
COc1ncc2cc3ccccc3nc2c1C#N,KIT A829P,cell-free assay,competition with immobilised ligand,5 µM,100
